Data as given in the M2OR odorant receptor database.
Changes are numbered by the printed parent chain.

Tests used:
Details in all cases: stereoisomer not certain
OR2T7 (Homo sapiens) = target: T1, OR2T7 (Homo sapiens) (UniProt P0C7T2)
T1 sequence (whole entry): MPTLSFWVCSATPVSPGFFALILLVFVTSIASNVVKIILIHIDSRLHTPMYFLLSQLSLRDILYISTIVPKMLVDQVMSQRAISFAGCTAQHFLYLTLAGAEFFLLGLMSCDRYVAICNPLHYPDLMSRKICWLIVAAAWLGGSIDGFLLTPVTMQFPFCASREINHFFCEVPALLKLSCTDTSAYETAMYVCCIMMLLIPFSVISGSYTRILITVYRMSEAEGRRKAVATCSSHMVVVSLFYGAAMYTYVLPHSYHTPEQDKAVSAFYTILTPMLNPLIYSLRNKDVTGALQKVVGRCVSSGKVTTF
Summary of the method: (§1)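 Values were gathered from published papers (main text and supplementary material), with extra details requested from the original authors when needed, and checked for typos and inconsistencies. Each receptor–molecule pair is called responsive (active) if the original authors judged the measured signal statistically different from baseline, and non-responsive (inactive) otherwise. Assay methods varied by source, often transient mammalian cell-line luciferase assays. Recorded details include cell line, G-protein, co-transfected protein and tags.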

OR2T8 (Homo sapiens) = target: T2, OR2T8 (Homo sapiens) (UniProt A6NH00)
T2 sequence (whole entry): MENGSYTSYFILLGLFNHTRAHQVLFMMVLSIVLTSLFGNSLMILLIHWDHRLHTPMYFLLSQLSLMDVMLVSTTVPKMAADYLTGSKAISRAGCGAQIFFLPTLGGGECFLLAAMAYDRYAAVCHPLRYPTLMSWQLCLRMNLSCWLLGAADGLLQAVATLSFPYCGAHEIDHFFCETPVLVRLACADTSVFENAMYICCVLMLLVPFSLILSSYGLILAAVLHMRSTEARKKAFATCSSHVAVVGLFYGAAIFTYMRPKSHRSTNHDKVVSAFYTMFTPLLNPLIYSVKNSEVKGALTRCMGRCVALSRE
Summary of the method: as §1

OR2V1 (Homo sapiens) = target: T3, OR2V1 (Homo sapiens) (UniProt Q8NHB1)
T3 sequence (whole entry): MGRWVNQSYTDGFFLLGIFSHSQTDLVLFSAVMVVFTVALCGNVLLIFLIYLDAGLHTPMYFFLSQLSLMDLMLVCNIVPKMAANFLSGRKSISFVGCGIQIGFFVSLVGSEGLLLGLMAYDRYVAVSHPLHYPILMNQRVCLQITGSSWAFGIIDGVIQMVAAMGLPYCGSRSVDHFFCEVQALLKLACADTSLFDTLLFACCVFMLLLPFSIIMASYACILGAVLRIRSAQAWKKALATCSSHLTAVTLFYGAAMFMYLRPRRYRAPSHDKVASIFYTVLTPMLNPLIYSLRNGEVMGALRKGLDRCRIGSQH
Summary of the method: as §1

OR2V2 (Homo sapiens) = target: T4, OR2V2 (Homo sapiens) (UniProt Q96R30)
T4 sequence (whole entry): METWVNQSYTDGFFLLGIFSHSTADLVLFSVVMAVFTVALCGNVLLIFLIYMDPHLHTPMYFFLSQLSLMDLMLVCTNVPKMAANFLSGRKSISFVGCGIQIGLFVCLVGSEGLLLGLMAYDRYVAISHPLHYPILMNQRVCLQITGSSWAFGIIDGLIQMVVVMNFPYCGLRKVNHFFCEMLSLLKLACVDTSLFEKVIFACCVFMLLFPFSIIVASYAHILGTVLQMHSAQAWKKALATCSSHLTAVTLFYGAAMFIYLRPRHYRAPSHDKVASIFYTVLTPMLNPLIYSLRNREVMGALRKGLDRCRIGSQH
Summary of the method: as §1

OR2W1 (Homo sapiens) = target: T5, OR2W1 (Homo sapiens) (UniProt Q9Y3N9)
T5 sequence (whole entry): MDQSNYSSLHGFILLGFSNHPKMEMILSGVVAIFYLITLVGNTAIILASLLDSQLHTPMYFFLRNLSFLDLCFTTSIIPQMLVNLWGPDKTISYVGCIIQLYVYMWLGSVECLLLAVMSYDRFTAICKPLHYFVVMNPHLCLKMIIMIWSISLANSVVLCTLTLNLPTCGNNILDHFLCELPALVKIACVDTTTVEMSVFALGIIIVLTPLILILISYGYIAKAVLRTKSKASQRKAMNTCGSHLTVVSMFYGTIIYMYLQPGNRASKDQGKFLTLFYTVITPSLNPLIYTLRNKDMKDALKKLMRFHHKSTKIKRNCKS
Summary of the method: as §1

OR2T6 C23G = system: T6, OR2T6 C23G
T6 sequence (whole entry): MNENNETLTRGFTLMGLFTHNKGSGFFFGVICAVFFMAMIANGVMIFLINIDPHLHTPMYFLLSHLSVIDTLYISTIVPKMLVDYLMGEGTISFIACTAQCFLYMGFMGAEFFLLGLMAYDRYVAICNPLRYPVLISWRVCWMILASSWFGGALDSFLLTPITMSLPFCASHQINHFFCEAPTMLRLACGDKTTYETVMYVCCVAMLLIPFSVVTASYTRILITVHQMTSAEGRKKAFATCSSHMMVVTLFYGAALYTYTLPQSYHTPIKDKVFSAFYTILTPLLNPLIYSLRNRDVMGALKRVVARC
Summary of the method: as §1

OR2T7 = system: T7, OR2T7
T7 sequence (whole entry): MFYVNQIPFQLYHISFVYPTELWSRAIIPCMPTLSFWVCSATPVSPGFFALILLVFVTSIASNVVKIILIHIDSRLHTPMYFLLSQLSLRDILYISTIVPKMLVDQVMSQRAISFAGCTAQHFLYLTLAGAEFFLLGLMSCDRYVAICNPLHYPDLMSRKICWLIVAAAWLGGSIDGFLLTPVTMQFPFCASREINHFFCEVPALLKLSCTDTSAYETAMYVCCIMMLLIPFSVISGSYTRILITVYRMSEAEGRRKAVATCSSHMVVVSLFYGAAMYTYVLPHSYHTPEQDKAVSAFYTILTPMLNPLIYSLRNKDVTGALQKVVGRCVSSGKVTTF
Summary of the method: as §1

OR2W1 G96V = system: T8, OR2W1 G96V
T8 sequence (whole entry): T5 sequence (whole entry) with G96V
Summary of the method: as §1

OR2W1 [1] = system: T9, OR2W1
T9 sequence (whole entry): T5 sequence (whole entry) with D296N
Summary of the method: as §1

OR2W1 [2] = system: T10, OR2W1; remark: listed apart in the source
T10 sequence (whole entry): T5 sequence (whole entry) with M81V
Summary of the method: as §1

Measured: odorant receptor agonist call

CC1CCCCCCCCCCCCC(=O)C1 (centres undefined)
inactive: OR2T7 (Homo sapiens) | OR2T8 (Homo sapiens) | OR2V1 (Homo sapiens) | OR2V2 (Homo sapiens) | OR2W1 (Homo sapiens)

CCC1OC(=O)C(O)=C1C (centres undefined)
not listed: OR2T7 (Homo sapiens) | OR2W1 [1] | OR2W1 [2]
inactive: all other assays above

Cc1cnc(C)c(C)n1
not listed: OR2T7 (Homo sapiens) | OR2W1 [1] | OR2W1 [2]
inactive: all other assays above

CC(CO)CS (centres undefined)
inactive: OR2T7 (Homo sapiens) | OR2T8 (Homo sapiens) | OR2V1 (Homo sapiens) | OR2V2 (Homo sapiens) | OR2W1 (Homo sapiens)

CCCCCCCO
active: OR2W1 (Homo sapiens)

CCCC(S)CCOC(C)=O (centres undefined)
active: OR2W1 (Homo sapiens) | OR2W1 G96V | OR2W1 [1] | OR2W1 [2]
not listed: OR2T7 (Homo sapiens)
inactive: all other assays above

CCOC(=O)c1ccccc1
active: OR2W1 (Homo sapiens) | OR2W1 [1] | OR2W1 [2]

CCCSSSCCC
active: OR2W1 (Homo sapiens) | OR2W1 [1]
inactive: OR2W1 [2]

CSSCc1ccco1
active: OR2W1 (Homo sapiens) | OR2W1 [1] | OR2W1 [2]

C=CC(O)CCCCC (centres undefined)
active: OR2W1 (Homo sapiens) | OR2W1 [1] | OR2W1 [2]

CSSCc1ccccc1
active: OR2W1 (Homo sapiens) | OR2W1 [1] | OR2W1 [2]

CCCC(=O)OCC
active: OR2W1 (Homo sapiens) | OR2W1 [1] | OR2W1 [2]

CCOC(=O)C=Cc1ccccc1
active: OR2W1 (Homo sapiens) | OR2W1 [1] | OR2W1 [2]

C=C1CCC2(C(C)C)CC12 (centres undefined)
inactive: OR2W1 [2]
active: OR2W1 (Homo sapiens) | OR2W1 [1]

CC(=O)OCC=Cc1ccccc1
active: OR2W1 (Homo sapiens) | OR2W1 [1] | OR2W1 [2]

COC(=O)C=Cc1ccccc1
active: OR2W1 (Homo sapiens) | OR2W1 [1] | OR2W1 [2]

CCCCC1CCC(=O)O1 (centres undefined)
active: OR2W1 (Homo sapiens) | OR2W1 [1] | OR2W1 [2]

CCCCCC1CCC(=O)O1 (centres undefined)
active: OR2W1 (Homo sapiens) | OR2W1 [1] | OR2W1 [2]

CCCCC1OC(=O)CC1C (centres undefined)
active: OR2W1 (Homo sapiens) | OR2W1 [1] | OR2W1 [2]

CCCC(S)CCO (centres undefined)
active: OR2W1 (Homo sapiens) | OR2W1 [1]
inactive: OR2W1 [2]

CCCCCCCCCC(=O)OCC
active: OR2W1 (Homo sapiens) | OR2W1 [1] | OR2W1 [2]
